Laboratory results as given in ChEMBL document CHEMBL1137899, “Glycosylated dihydrochalcones as potent and selective sodium glucose co-transporter 2 (SGLT2) inhibitors” (Bioorg Med Chem Lett, 2004).

What was measured:
[1] = molecular target: T1, Sodium/glucose cotransporter 2 (Homo sapiens, UniProt P31639); experiment: In vitro inhibition of Na-dependent [14C]AMG uptake in CHO-K1 cells expressing human sodium glucose co-transporter 2; assay type: functional, cell-based
T1 sequence (P31639 whole entry): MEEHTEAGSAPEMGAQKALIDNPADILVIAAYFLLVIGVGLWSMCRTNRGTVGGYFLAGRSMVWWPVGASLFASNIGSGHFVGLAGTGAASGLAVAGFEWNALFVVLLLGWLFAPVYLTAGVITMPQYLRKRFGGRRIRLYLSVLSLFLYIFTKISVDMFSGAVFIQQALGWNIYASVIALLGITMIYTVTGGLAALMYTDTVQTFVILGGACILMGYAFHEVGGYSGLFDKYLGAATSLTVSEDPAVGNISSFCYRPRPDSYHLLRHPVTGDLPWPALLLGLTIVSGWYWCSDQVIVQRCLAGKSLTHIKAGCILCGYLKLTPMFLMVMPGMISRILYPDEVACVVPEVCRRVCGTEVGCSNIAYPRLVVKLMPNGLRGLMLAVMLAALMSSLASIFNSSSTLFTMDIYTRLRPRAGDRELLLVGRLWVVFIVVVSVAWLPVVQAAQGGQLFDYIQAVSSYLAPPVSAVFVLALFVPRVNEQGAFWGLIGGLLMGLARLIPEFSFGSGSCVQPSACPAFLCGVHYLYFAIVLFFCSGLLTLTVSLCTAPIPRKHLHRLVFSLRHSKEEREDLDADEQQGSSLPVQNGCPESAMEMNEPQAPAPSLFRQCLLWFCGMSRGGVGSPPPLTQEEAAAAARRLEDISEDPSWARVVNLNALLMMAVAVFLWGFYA
In short: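 CHO-K1 cells overexpressing human SGLT2 pre-treated with compound for 15 min with or without NaCl, then labelled with 14C-alpha-methylglucopyranoside (AMG, nonmetabolizable glucose analogue); sodium-dependent uptake of label measured.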

[2] = Metabolic half-life as a measure of human liver microsomal stability was determined at 5 uM; assay type: ADME; details: liver microsomes
[3] = (§1) In vivo ability to induce urinary glucose excretion in male Zucker Diabetic Fatty (ZDF) rats at 3 mg/kg i.v. dose; assay type: ADME, organism-based, Urine; set-up: dose 3 mg/kg, route intravenous; details: rat, iv
In short: (§2)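 Male ZDF rats, 7–8 weeks, fasted 12 h; compound or vehicle (10% Solutol) given i.v. at 2 mL/kg. Oral glucose challenge (4 mL/kg of 50% solution) 1 h later, rats then placed in metabolism cages with free water access; urine collected for 4 h, glucose quantified with Trinder reagent.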

[4] = test system: Rattus norvegicus; experiment: as §1; assay type: functional, Urine; details: route intravenous; in short: as §2

Structure (SMILES) | Ki [1] [nM] | also measured
CCOc1ccc(CCC(=O)c2c(O)cc(CC)cc2O[C@@H]2O[C@H](CO)[C@@H](O)[C@H](O)[C@H]2O)cc1 | 30 | half-life at 5 µM [2]: > 45 min
Cc1cc(N)c(C(=O)CCc2ccc3c(c2)OCCO3)c(O[C@@H]2O[C@H](CO)[C@@H](O)[C@H](O)[C@H]2O)c1 | 290 | –
O=C(CCc1ccc2c(c1)OCCO2)c1c(O)cc(Cl)cc1O[C@@H]1O[C@H](CO)[C@@H](O)[C@H](O)[C@H]1O | 20 | –
Cc1cc(O)c(C(=O)CCc2ccc3c(c2)OCCO3)c(O[C@@H]2O[C@H](CO)[C@@H](O)[C@H](O)[C@H]2O)c1 | 9 | half-life at 5 µM [2]: > 45 min; Excreted glucose [4]: 608 mg
CCOc1ccc(CCC(=O)c2c(O)cc(C(C)C)cc2O[C@@H]2O[C@H](CO)[C@@H](O)[C@H](O)[C@H]2O)cc1 | 110 | –
Cc1cc(O)c(C(=O)CCC2CCCCC2)c(O[C@@H]2O[C@H](CO)[C@@H](O)[C@H](O)[C@H]2O)c1 | 40 | –
CCc1cc(O)c(C(=O)CCc2ccc3c(c2)OCCO3)c(O[C@@H]2O[C@H](CO)[C@@H](O)[C@H](O)[C@H]2O)c1 | 10 | –
CCOc1ccc(CCC(=O)c2c(N)cc(C)cc2O[C@@H]2O[C@H](CO)[C@@H](O)[C@H](O)[C@H]2O)cc1 | 1280 | –
CCOc1ccc(CCC(=O)c2c(O)cc(Cl)cc2O[C@@H]2O[C@H](CO)[C@@H](O)[C@H](O)[C@H]2O)cc1 | 80 | –
CCOc1ccc(CCC(=O)c2c(Cl)cccc2O[C@@H]2O[C@H](CO)[C@@H](O)[C@H](O)[C@H]2O)cc1 | > 1700 | –
CC(C)c1cc(O)c(C(=O)CCc2ccc3c(c2)OCCO3)c(O[C@@H]2O[C@H](CO)[C@@H](O)[C@H](O)[C@H]2O)c1 | 20 | –
O=C(CCc1ccc2c(c1)OCCO2)c1c(Cl)cccc1O[C@@H]1O[C@H](CO)[C@@H](O)[C@H](O)[C@H]1O | > 1700 | –

Further lines, with some results ahead:

Ki [1] [nM] | Structure (SMILES) | also measured
70 | O=C(CCc1ccc2ccccc2c1)c1c(O)cc(F)cc1O[C@@H]1O[C@H](CO)[C@@H](O)[C@H](O)[C@H]1O | –
150 | CC(C)c1cc(O)c(C(=O)CCc2ccc3ccccc3c2)c(O[C@@H]2O[C@H](CO)[C@@H](O)[C@H](O)[C@H]2O)c1 | –
4 | Cc1cc(O)c(C(=O)CCc2ccc3occc3c2)c(O[C@@H]2O[C@H](CO)[C@@H](O)[C@H](O)[C@H]2O)c1 | half-life at 5 µM [2]: 24 min; Excreted glucose [3]: 1189 mg
70 | Cc1cc(O)c(C(=O)CCc2ccsc2)c(O[C@@H]2O[C@H](CO)[C@@H](O)[C@H](O)[C@H]2O)c1 | –
10 | CCc1cc(O)c(C(=O)CCc2ccc3ccccc3c2)c(O[C@@H]2O[C@H](CO)[C@@H](O)[C@H](O)[C@H]2O)c1 | –
230 | Cc1cc(O)c(C(=O)CCc2ccoc2)c(O[C@@H]2O[C@H](CO)[C@@H](O)[C@H](O)[C@H]2O)c1 | –
30 | O=C(CCc1ccc2ccccc2c1)c1c(O)cc(Cl)cc1O[C@@H]1O[C@H](CO)[C@@H](O)[C@H](O)[C@H]1O | –
10 | CCOc1ccc(CCC(=O)c2c(O)cc(C)cc2O[C@@H]2O[C@H](CO)[C@@H](O)[C@H](O)[C@H]2O)cc1 | half-life at 5 µM [2]: > 45 min
10 | Cc1cc(O)c(C(=O)CCc2ccc3ccccc3c2)c(O[C@@H]2O[C@H](CO)[C@@H](O)[C@H](O)[C@H]2O)c1 | –
520 | Cc1cc(N)c(C(=O)CCc2ccc3ccccc3c2)c(O[C@@H]2O[C@H](CO)[C@@H](O)[C@H](O)[C@H]2O)c1 | –
> 1700 | O=C(CCc1ccc2ccccc2c1)c1c(Cl)cccc1O[C@@H]1O[C@H](CO)[C@@H](O)[C@H](O)[C@H]1O | –
